Bioassay records from PubChem BioAssay.
Fam108B inh – Fam108B inhibition, counter-screen for RBBP9 inhibitors. hit rate 0.33% among 300,000. inhibition, % at 9.51 µM. AID 1947. recombinant Fam108B, FP-Rh probe fluorescence polarization;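 active = inhibition above the screen mean inhibition plus 3 SD, computed separately per campaign, cut at about 18% in these data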;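 also: inhibitors lower polarization as less probe binds the enzyme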
mABHD4 FP – ABHD4 (mouse) inhibition, primary FP screen | purified mABHD4, FP-Rh probe fluorescence polarization | inhibition, % at 8.92 µM | hit rate 0.54% among 370,000;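 active = inhibition exceeding the mean over every tested compound plus 3 SD, cut at about 30% in these data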
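Assay system: mouse ABHD4 enzyme, wild type / Also added: fluorescent activity-based probe FP-Rh / Doses: single nominal dose of 8.92 µM, 0.89% DMSO final / Timing: 45 min compound pre-incubation plus 60 min probe step, 25 °C / Signal: FP readout, ex 525 nm / em 598 nm / Control set: S159A mutant/DMSO as 100%, compound-well median as 0%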
PME-1 inh – blocks human protein phosphatase methylesterase 1. Q9Y570. recombinant PME-1, FP-Rh probe fluorescence polarization. inhibition, % at 5.9 µM. hit rate 0.53% among 320,000. AID 2130;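 active = inhibition above the campaign mean of all compounds plus 3 SD, cut at about 26% in these data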;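 also: competitive labeling of PME-1 active site by serine hydrolase directed probe; inhibitors block probe labeling so polarization falls and inhibition rises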
SIAE primary – blocks human sialic acid acetylesterase | Q9HAT2 | SIAE FP-Rh probe binding, fluorescence polarization | inhibition, % at 9.66 µM | hit rate 0.69% among 370,000 | AID 1053197;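 active = inhibition above a cutoff: mean of compounds within the control limits plus 3 SD of those, cut at about 17% in these data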
TCR CD3 inh – blocks the human TCR-CD3 interaction. TAMRA-labeled TCR probe fluorescence, biochemical. inhibition, % at 9.4 µM. hit rate 0.37% among 360,000. AID 651800; in the data active = inhibition above about 19%;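 also: recombinant mutant TCR 2C K166C tagged with TAMRA read by polarization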
HTRA1 inhibitor – HTRA1 (human) protease inhibition; recombinant HTRA1, FP-rhodamine activity-based probe, fluorescence polarization; inhibition, % at 5.96 µM; hit rate 0.5% among 340,000; in the data active = inhibition above about 36%
Target sequence (Q92743 whole entry, looked up): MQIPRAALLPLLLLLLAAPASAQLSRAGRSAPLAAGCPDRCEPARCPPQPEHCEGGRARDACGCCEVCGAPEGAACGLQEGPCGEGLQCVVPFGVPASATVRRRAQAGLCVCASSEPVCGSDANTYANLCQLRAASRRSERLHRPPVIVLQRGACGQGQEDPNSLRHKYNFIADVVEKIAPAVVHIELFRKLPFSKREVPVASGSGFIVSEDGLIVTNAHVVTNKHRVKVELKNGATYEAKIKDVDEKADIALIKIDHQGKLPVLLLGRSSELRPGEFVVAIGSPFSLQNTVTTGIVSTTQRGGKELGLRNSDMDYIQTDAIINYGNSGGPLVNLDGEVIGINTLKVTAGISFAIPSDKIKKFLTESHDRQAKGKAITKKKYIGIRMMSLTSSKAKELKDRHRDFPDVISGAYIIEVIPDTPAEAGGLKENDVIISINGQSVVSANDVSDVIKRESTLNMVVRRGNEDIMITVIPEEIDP
HTRA1 inh conf – confirmation of human HTRA1 inhibitors; shares compounds with HTRA1 inhibitor; recombinant HTRA1, FP-rhodamine activity-based probe, fluorescence polarization; inhibition, % at 5.96 µM; hit rate 66% among 1,600; AID 540248;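 active = mean inhibition over three repeats above a set limit taken from the earlier primary screen, cut at about 37% in these data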;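 also: inhibitors block probe binding so polarization drops and inhibition rises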
Large screens that a line does not name were inactive (follow-up assays come after a bar, where shown). An excerpt weighted towards active compounds, which were near 1.8% of everything screened.

CCCC(=O)NC(c1cccs1)c1cc(Cl)c2cccnc2c1O (configuration not stated)	HTRA1 inhibitor 63 | HTRA1 inh conf 56
Cc1cc2cc(CNC(=S)Nc3ccc(OC(F)F)cc3)ccc2n1C	HTRA1 inhibitor 52 | HTRA1 inh conf inactive
COc1cc(OC)cc(-c2sc3ccc(OC)cc3c2C#CC2(N)CCCCC2)c1	none (no result: Fam108B inh, PME-1 inh)
COc1ccc(CN2CCC(CNC(=O)NC(C)C)CC2)cc1	none (no result: Fam108B inh, PME-1 inh, TCR CD3 inh, HTRA1 inhibitor)
Cc1cccc(C)c1NC(=O)CNC(=O)c1c(C)nn(-c2ccccc2)c1Cl	none
C(=N\NC1=Nc2cccc3cccc1c23)/c1ccccn1	HTRA1 inhibitor 49 (no result: Fam108B inh, PME-1 inh) | HTRA1 inh conf 50
C=CC[C@H]1c2ccccc2[C@H]2N3N=Cc4ccccc4[C@H]3[C@H](CCCC)C(=O)N2N1C(=O)c1ccccc1	none (no result: Fam108B inh, PME-1 inh, TCR CD3 inh, HTRA1 inhibitor)
Cn1c(/C=N/Nc2nc3ccccc3[nH]2)nc2ccccc21	PME-1 inh 48, HTRA1 inhibitor 36 | HTRA1 inh conf 44
O=C(Nc1ccc2c(c1)OCO2)OC1CCC12CCCCC2 (configuration not stated)	none (no result: Fam108B inh, PME-1 inh, TCR CD3 inh, HTRA1 inhibitor)
Cn1ccsc1=NC(=O)c1cccc(C#N)c1	none
Cc1cc(C(=O)OCC(=O)NC2CCCCC2C)c2ccccc2n1 (configuration not stated)	none (no result: Fam108B inh, PME-1 inh)
COc1ccc(N(C)S(=O)(=O)c2cccc(C(=O)Nc3cccc(C(=O)NC4CC4)c3)c2)cc1	none (no result: Fam108B inh)
COc1cccc(C(=O)NC(C)c2ccc(-c3ccccc3)cc2)c1OC (configuration not stated)	none
COc1cccc(/C=C/C(=O)NNC(=O)c2ccccc2)c1OC	none (no result: Fam108B inh, PME-1 inh)
Cc1ccc(NC2=CC(=O)C(=O)c3ccccc32)c(C)c1	none (no result: Fam108B inh)
CCOC(=O)[C@]12CCCC=C1N(Cc1ccco1)C(=O)[C@H](CC(=O)NCc1cccc3ccccc13)C2	none (no result: Fam108B inh, PME-1 inh, HTRA1 inhibitor)
O=c1[nH][nH]c2cc(=O)n(-c3cccc(C(F)(F)F)c3)nc12	mABHD4 FP 62, PME-1 inh 37, HTRA1 inhibitor 59 | HTRA1 inh conf inactive
Oc1c(C(Nc2nc3ccccc3s2)c2ccco2)ccc2cccnc12 (configuration not stated)	HTRA1 inhibitor 36.3 | HTRA1 inh conf 39.5
C=CCn1c(C)cc(-c2csc(N)n2)c1C	HTRA1 inhibitor 60 | HTRA1 inh conf inactive
CC(C)C(=O)NC(c1cccs1)c1cc([N+](=O)[O-])c2cccnc2c1O (configuration not stated)	HTRA1 inhibitor 38 (no result: mABHD4 FP, SIAE primary, TCR CD3 inh) | HTRA1 inh conf 37
O=C(CSc1nc2ccccc2s1)Nc1ccc(Cl)c(C(=O)O)c1	none
CCOc1ccc(/C=C/C(=O)c2cc(Br)ccc(=O)c2O)cc1	HTRA1 inhibitor 51 | HTRA1 inh conf 44
CCCC(=O)NC(c1ccco1)c1cc(Cl)c2cccnc2c1O (configuration not stated)	HTRA1 inhibitor 47 | HTRA1 inh conf 54
Cc1ccc(OCC(O)CNC2CCCC2)cc1C (configuration not stated)	none
Oc1c(CN2CCCCC2)ccc2cccnc12	HTRA1 inhibitor 73 (no result: Fam108B inh, PME-1 inh) | HTRA1 inh conf 69
O=C(NC1CCCCN(Cc2ccc(Cl)cc2)C1=O)c1cccs1 (configuration not stated)	none (no result: Fam108B inh, PME-1 inh, TCR CD3 inh, HTRA1 inhibitor)
CCCCCCCCCCCCCCCC[N+](C)(C)Cc1ccc(F)cc1	mABHD4 FP 44, HTRA1 inhibitor 64 (no result: Fam108B inh, PME-1 inh) | HTRA1 inh conf 64
Oc1c(CN2CCCCC2)cc(COCc2ccccc2)c2cccnc12	HTRA1 inhibitor 65 | HTRA1 inh conf 72
COc1cccc(C2Nc3c(F)cc(Br)cc3C3C=CCC32)c1OC (configuration not stated)	HTRA1 inhibitor 44.0 | HTRA1 inh conf inactive
